Experiments:
[1] = biological target: T1, Falcipain 2 (Plasmodium falciparum, UniProt Q9N6S8); test: Inhibition of Plasmodium falciparum falcipain 2 incubated with compound for 10 mins before addition of 25 uM Z-Leu-Arg-AMC substrate by fluorescence spectrophotometry
T1 sequence (Q9N6S8 whole entry): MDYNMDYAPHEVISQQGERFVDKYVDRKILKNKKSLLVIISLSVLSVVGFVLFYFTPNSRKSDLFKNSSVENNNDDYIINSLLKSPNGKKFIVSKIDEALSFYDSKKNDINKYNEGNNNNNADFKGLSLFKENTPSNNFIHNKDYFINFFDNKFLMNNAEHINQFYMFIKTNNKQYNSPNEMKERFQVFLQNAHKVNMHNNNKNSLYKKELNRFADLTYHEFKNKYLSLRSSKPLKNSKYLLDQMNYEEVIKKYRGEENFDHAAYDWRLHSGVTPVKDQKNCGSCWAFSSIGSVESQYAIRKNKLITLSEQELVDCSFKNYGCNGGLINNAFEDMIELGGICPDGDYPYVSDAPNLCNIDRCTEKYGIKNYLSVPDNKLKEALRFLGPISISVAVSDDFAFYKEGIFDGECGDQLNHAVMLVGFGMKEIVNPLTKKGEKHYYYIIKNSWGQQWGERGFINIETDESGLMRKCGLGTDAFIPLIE
Outline: (§1)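 Run at 25 °C in 100 mM sodium acetate pH 6.0 with 5 mM DTT and 0.75% DMSO. Enzyme was preincubated 10 min with compound diluted from DMSO, then Z-Leu-Arg-AMC was added and fluorescence was read immediately. Eight inhibitor concentrations were made by fivefold serial dilution. IC50 was fitted to percent inhibition versus a no-inhibitor control against log concentration.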

[2] = biological target: Cysteine protease falcipain-3 (Plasmodium falciparum, UniProt Q9NAW4); test: Inhibition of Plasmodium falciparum falcipain 3 incubated with compound for 10 mins before addition of 25 uM Z-Leu-Arg-AMC substrate by fluorescence spectrophotometry; outline: as §1
Sequence of Cysteine protease falcipain-3 (Q9NAW4 1-492): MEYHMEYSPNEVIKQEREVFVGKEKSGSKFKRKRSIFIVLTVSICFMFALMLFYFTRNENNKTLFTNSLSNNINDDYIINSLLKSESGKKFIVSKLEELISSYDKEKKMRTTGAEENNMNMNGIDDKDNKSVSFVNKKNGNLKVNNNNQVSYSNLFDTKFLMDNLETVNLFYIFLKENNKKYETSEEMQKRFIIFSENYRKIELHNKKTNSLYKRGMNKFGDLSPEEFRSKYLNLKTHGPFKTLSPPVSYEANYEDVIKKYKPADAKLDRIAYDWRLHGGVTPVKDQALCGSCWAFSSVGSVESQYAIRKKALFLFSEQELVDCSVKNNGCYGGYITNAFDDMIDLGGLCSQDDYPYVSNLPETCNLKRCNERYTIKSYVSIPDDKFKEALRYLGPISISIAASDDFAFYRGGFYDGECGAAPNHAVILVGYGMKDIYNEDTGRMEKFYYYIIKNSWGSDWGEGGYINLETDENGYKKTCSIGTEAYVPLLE

| Structure (SMILES) | IC50 [1] | IC50 [2] |
| --- | --- | --- |
| O=C1Nc2ccccc2C1C=Nc1ccccc1 (stereo not drawn) [3-((phenylamino)methylene)indolin-2-one] | > 50 µM |  |
| CN1C(=O)C(C=NCCCNc2ccnc3cc(Cl)ccc23)c2ccccc21 (stereo not drawn) [(Z/E)-3-((3-(7-chloroquinolin-4-ylamino)propylamino)methylene)-1-methylindolin-2-one] | > 50 µM |  |
| O=C1Nc2ccccc2C1C=NCCCNc1ccnc2cc(Cl)ccc12 (stereo not drawn) [(Z/E)-3-((3-(7-chloroquinolin-4-ylamino)propylamino)methylene)indolin-2-one] | > 50 µM |  |
| O=C1Nc2ccc(Cl)cc2C1C=NCCCNc1ccnc2cc(Cl)ccc12 (stereo not drawn) [(Z/E)-5-chloro-3-((3-(7-chloroquinolin-4-ylamino)propylamino)methylene)indolin-2-one] | > 50 µM |  |
| O=C1Nc2cc(Cl)ccc2C1C=NCCCNc1ccnc2cc(Cl)ccc12 (stereo not drawn) [(Z/E)-6-chloro-3-((3-(7-chloroquinolin-4-ylamino)propylamino)methylene)indolin-2-one] | > 50 µM |  |
| O=C1Nc2c(Cl)cccc2C1C=NCCCNc1ccnc2cc(Cl)ccc12 (stereo not drawn) [(Z/E)-7-chloro-3-((3-(7-chloroquinolin-4-ylamino)propylamino)methylene)indolin-2-one] | > 50 µM |  |
| CC(C)CCNC(=O)[C@H](Cc1ccccc1)N=CC1C(=O)Nc2ccc(Cl)cc21 (stereo partly drawn) [(Z/E)-(S)-2-((5-chloro-2-oxoindolin-3-ylidene)methylamino)-N-isopentyl-3-phenylpropanamide] |  | > 50 µM |
| CC(C)CCNC(=O)[C@H](CC(C)C)N=CC1C(=O)Nc2ccc(Cl)cc21 (stereo partly drawn) [(Z/E)-(S)-2-((5-chloro-2-oxoindolin-3-ylidene)methylamino)-N-isopentyl-4-methylpentanamide] |  | > 50 µM |
| CC(C)CCNC(=O)[C@H](CCc1ccccc1)N=CC1C(=O)Nc2c(Cl)cccc21 (stereo partly drawn) [(Z/E)-(S)-2-((7-chloro-2-oxoindolin-3-ylidene)methylamino)-N-isopentyl-4-phenylbutanamide] |  | > 50 µM |
| CC(C)CCNC(=O)[C@H](CCc1ccccc1)N=CC1C(=O)Nc2ccccc21 (stereo partly drawn) [(Z/E)-(S)-N-isopentyl-2-((2-oxoindolin-3-ylidene)methylamino)-4-phenylbutanamide] |  | > 50 µM |
| CC(C)CCNC(=O)[C@H](CC(C)C)N=CC1C(=O)N(C)c2ccccc21 (stereo partly drawn) [(Z/E)-(S)-N-isopentyl-4-methyl-2-((1-methyl-2-oxoindolin-3-ylidene)methylamino)pentanamide] | > 50 µM | > 50 µM |
| CC(C)CCNC(=O)[C@H](CC(C)C)N=CC1C(=O)Nc2ccccc21 (stereo partly drawn) [(Z/E)-(S)-N-isopentyl-4-methyl-2-((2-oxoindolin-3-ylidene)methylamino)pentanamide] | > 50 µM | > 50 µM |
| CCOC(=O)[C@H](Cc1ccccc1)N=CC1C(=O)Nc2ccccc21 (stereo partly drawn) [(Z/E)-(S)-ethyl 2-((2-oxoindolin-3-ylidene)methylamino)-3-phenylpropanoate] | > 50 µM |  |
| CC(C)CCNC(=O)CN=CC1C(=O)Nc2ccccc21 (stereo not drawn) [(Z/E)-N-isopentyl-2-((2-oxoindolin-3-ylidene)methylamino)acetamide] | > 50 µM | > 50 µM |
| CCOC(=O)CN=CC1C(=O)Nc2ccccc21 (stereo not drawn) [(Z/E)-ethyl 2-((2-oxoindolin-3-ylidene)methylamino)acetate] | > 50 µM |  |

From BindingDB's records for doi:10.1016/j.ejmech.2011.01.008 (University of Lisbon, 2011)
